Laboratory results reported in publication PMC7340344 (Journal of medicinal chemistry, 2020).
Counter-ions that a name gives are not always drawn.

Key:
[1] = biological target: PCAF (Homo sapiens, UniProt Q92831); assay: Inhibition of PCAF; format: biochemical
[2] = biological target: Myst3 (Homo sapiens, UniProt Q92794); assay: Inhibition of Myst3; format: biochemical
[3] = biological target: LSD1 (Homo sapiens, UniProt O60341); assay: Inhibition of LSD1; format: biochemical
[4] = biological target: T1, p300 HAT (Homo sapiens, UniProt Q09472); assay: Steady-state enzyme kinetics, mode of inhibition; format: biochemical
T1 sequence (Q09472 1195-1673): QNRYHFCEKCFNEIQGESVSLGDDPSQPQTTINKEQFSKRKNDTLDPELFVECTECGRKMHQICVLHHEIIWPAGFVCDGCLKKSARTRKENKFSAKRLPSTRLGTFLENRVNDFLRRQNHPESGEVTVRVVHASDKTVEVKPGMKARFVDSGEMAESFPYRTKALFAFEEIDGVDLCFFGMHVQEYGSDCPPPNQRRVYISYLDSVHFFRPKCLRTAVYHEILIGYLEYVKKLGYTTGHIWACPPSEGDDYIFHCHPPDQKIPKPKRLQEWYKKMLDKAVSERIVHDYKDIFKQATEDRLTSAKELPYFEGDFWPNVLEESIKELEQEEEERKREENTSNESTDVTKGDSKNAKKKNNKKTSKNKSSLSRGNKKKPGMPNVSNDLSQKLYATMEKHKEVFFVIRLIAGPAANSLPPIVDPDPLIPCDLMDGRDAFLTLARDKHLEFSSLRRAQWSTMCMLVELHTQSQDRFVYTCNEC
Method in brief: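 Radiometric filter-binding assay with recombinant human GST-p300 HAT domain (residues 1195-1673) expressed in E. coli, at 10 nM. Enzyme was preincubated with test compound for 10 min at 25 °C in 50 mM phosphate, pH 7.0, with 0.01% Brij-35. Histone H3 (1-21) peptide and 3H-Ac-CoA/Ac-CoA started the reaction, with Ac-CoA or peptide concentration varied. After 30 min at 25 °C, formic acid stopped it; peptide was captured on P81 paper, washed with NaHCO3 and scintillation-counted.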

[5] = test system: Kasumi-1 leukemia cells; assay: Western blot of cellular histone acetylation; format: cell-based; conditions: Kasumi-1 cells, 12h, 5 and 10 μM
Method in brief: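 Kasumi-1 cells (10^6/well) were exposed to test compound at 0, 5 and 10 μM for 12 h. Total histones were extracted by kit, and 2 μg per lane were separated by SDS-PAGE and transferred to PVDF. Blots were probed with antibodies to H3K9Ac, H3K18Ac, H3K27Ac and total H3, then with an anti-rabbit IgG secondary.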

[6] = test system: MCF-7; assay: Cell growth inhibition, MCF-7; format: cell-based; conditions: Homo sapiens, MCF7, read-out: Antiproliferative activity EC50 (μM), MCF-7
[7] = test system: ER+ breast cancer MCF-7 cells; assay: RNA sequencing and gene set enrichment analysis; format: cell-based, human; conditions: MCF-7, 6 μM, 48 hours, with estradiol 10 nM; p < 0.001
Method in brief: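 MCF-7 cells were starved for 7 days in phenol red-free DMEM with 10% charcoal-treated FBS. They were then given test compound (6 μM) or DMSO, with or without estradiol (10 nM), for 48 h. Total RNA was sequenced as stranded, rRNA-depleted libraries (HiSeq 2500, paired-end) and mapped to hg38. FPKM values were quantile-normalized and analysed by GSEA against MSigDB and the siRNA p300-knockdown signature (GSE31873, C4–2B cells).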

[8] = biological target: T2, p300 HAT and histone H4 (Homo sapiens, UniProt Q09472); assay: Alpha assay, binding between p300 HAT and histone H4 peptide
T2 sequence (Q09472 1287-1663 limits assumed): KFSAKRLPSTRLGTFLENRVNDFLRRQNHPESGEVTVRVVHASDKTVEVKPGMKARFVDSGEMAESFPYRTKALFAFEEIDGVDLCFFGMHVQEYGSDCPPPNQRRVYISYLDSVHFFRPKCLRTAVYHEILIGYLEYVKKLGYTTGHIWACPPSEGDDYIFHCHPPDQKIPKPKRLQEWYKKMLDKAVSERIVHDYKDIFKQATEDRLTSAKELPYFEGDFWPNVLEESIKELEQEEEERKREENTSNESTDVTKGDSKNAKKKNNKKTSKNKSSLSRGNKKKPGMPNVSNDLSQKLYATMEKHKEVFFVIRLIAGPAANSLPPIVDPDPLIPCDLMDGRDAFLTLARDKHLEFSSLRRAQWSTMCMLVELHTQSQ

[9] = test system: p300/CBP HAT; conditions: cited from earlier work

Sequence of PCAF (Q92831 whole entry): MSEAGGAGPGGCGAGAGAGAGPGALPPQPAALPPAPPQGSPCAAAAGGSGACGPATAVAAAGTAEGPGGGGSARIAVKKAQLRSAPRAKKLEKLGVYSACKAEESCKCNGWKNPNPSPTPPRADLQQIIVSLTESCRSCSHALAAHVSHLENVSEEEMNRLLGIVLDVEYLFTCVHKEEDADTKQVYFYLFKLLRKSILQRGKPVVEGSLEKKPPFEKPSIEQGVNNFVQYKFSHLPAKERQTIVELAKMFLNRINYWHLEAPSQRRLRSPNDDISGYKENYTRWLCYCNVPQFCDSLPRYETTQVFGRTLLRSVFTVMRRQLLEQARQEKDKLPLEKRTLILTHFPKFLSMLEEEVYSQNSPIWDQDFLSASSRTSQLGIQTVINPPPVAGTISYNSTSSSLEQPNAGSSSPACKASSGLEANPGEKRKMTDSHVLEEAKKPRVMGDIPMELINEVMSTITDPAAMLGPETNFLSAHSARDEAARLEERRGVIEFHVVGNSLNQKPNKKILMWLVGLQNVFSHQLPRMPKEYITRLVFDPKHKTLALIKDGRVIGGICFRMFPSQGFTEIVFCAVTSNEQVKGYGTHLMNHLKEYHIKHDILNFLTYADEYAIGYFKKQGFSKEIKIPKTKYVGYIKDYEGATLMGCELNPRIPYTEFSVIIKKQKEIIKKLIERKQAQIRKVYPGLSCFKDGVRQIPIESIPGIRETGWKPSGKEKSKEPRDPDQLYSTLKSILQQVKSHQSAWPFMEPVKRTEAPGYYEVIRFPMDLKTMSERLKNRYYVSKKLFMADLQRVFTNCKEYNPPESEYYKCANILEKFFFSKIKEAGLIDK
Sequence of Myst3 (Q92794 whole entry): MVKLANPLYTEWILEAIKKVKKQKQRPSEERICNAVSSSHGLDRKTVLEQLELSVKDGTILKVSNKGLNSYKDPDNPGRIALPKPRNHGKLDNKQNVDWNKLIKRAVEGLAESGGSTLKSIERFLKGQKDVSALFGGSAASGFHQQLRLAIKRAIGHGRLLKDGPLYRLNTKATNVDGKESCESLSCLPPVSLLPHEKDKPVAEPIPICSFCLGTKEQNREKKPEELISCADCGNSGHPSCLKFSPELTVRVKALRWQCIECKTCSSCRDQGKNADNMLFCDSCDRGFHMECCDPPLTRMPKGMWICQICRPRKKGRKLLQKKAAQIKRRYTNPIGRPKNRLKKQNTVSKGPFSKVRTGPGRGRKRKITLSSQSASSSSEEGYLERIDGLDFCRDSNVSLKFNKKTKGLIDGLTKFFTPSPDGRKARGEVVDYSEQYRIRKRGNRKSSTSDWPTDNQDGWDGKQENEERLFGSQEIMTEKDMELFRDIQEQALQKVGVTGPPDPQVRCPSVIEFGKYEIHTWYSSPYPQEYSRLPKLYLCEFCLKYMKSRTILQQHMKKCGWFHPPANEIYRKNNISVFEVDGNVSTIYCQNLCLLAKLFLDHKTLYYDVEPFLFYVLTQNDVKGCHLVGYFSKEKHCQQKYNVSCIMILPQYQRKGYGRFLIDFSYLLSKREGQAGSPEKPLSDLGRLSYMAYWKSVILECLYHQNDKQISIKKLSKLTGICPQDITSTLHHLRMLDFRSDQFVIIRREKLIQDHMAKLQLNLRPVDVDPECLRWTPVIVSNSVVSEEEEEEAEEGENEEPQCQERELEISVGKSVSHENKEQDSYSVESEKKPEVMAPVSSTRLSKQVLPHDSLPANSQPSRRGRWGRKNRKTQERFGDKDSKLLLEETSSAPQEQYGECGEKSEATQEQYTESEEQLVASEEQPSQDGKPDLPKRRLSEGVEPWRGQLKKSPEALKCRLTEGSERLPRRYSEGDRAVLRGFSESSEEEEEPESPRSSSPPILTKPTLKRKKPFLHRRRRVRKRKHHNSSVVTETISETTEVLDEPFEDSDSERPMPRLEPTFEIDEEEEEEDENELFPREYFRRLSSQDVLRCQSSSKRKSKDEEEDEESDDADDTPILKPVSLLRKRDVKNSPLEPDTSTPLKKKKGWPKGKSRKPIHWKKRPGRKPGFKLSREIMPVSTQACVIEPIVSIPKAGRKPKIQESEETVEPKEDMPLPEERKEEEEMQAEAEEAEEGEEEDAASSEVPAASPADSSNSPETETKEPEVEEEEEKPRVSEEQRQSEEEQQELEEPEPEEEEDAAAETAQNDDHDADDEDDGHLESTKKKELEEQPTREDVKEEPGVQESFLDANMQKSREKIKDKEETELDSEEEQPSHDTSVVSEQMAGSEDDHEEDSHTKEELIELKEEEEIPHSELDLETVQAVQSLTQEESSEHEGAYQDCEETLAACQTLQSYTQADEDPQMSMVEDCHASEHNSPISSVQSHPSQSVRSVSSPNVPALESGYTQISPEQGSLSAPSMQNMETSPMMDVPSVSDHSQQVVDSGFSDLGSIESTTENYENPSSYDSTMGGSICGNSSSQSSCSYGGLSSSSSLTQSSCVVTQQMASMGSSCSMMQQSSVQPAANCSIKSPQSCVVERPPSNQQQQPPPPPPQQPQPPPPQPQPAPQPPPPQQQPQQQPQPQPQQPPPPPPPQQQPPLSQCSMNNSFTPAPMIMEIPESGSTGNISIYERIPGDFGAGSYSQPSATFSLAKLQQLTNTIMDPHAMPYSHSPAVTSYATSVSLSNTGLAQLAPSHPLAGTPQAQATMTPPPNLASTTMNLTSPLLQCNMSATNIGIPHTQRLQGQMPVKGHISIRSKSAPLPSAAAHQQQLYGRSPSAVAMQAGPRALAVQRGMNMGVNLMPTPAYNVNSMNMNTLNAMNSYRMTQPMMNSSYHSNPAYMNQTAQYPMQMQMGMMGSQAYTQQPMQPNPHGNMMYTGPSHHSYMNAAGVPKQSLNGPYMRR

Compound | inhibition of PCAF activity at 50 μM [1] | inhibition of Myst3 activity at 50 μM [2] | inhibition of LSD1 activity at 50 μM [3] | mode of inhibition against the cofactor Ac-CoA ([4]; Ac-CoA 0.5 - 8 μM (0.07-[…] Km)) | mode of inhibition against the substrate histone ([4]; histone peptide 2 - 100 μM) | cellular acetylation of histone H3K9, H3K18 and H3K27 [5] | EC50 [6] [µM] | NES, gene set upregulated by estradiol [7] | NES, genes suppressed by estradiol [7] | normalized enrichment score (NES), genes suppressed by p300 knockdown (GSE31873) [7] | effect on binding between p300 HAT and histone H4 (in words) [8] | mode of inhibition [9]
CC(C)(C)c1ccc(-c2cc(CNCC3CCNCC3)sc2-c2ccc(C(C)(C)C)cc2)cc1 [Compound 12, 1-(4,5-bis(4-(tert-Butyl)phenyl)thiophen-2-yl)-N-(piperidin-4-ylmethyl)methanamine hydrochloride] | did not significantly inhibit | did not significantly inhibit | did not significantly inhibit | non-competitive | competitive | significantly inhibit | ~3 | −9.19 | 7.41 | −3.32 |  | 
CNC(=O)Nc1ccc2c(c1)CC[C@@]21OC(=O)N(CC(=O)N(Cc2ccc(F)cc2)[C@@H](C)C(F)(F)F)C1=O [Compound A-485, reference compound] |  |  |  |  |  |  |  |  |  |  | did not affect the binding | competitive against the enzyme cofactor acetyl coenzyme A (Ac-CoA)
